# Results: article PMC2077835 (Drug metabolism and disposition: the biological fate of …, 2006)
# How the values were obtained:
# [1] = system: M1 formation by human liver microsomes; experiment: Chemical inhibition of M1 formation by HLMs; type: biochemical
# [2] = target: T1, recombinant CYP4F2 (Homo sapiens, UniProt P78329); experiment: Chemical inhibition of M1 formation by recombinant CYP4F2; type: biochemical
# T1 sequence (P78329 5-520): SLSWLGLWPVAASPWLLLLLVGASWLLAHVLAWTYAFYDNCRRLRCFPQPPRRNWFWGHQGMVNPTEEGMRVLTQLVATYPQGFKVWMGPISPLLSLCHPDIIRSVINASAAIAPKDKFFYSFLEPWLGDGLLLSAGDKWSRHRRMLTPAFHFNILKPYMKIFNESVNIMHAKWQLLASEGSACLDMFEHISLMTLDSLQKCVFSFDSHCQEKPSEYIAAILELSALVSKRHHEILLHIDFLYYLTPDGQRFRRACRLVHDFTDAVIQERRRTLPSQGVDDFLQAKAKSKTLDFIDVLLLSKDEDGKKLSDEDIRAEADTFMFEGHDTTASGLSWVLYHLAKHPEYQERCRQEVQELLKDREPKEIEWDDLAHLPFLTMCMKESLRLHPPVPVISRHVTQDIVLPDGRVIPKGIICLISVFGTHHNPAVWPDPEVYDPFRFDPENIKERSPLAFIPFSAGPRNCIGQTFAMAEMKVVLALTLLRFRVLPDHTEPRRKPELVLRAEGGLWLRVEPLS
# [3] = target: T2, recombinant CYP4F3B (Homo sapiens, UniProt Q08477); experiment: Chemical inhibition of M1 formation by recombinant CYP4F3B; type: biochemical
# T2 sequence (Q08477 1-520 isoform Q08477-2): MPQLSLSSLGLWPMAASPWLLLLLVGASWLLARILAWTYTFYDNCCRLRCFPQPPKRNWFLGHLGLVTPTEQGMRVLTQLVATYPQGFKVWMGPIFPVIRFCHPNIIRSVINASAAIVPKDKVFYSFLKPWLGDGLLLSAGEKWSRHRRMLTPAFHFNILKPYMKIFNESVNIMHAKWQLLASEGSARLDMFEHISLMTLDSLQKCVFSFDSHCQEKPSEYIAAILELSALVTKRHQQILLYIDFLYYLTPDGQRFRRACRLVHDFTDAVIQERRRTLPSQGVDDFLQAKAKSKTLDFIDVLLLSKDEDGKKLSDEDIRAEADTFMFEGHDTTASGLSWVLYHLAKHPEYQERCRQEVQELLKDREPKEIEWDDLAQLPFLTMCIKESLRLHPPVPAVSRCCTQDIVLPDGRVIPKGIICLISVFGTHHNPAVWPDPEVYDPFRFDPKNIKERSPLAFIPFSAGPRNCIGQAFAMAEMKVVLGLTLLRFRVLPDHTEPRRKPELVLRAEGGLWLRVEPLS
# [4] = target: T3, CYP2J2 (Homo sapiens, UniProt P51589); experiment: Chemical inhibition of M1 formation by recombinant CYP2J2; type: biochemical
# T3 sequence (P51589 1-502): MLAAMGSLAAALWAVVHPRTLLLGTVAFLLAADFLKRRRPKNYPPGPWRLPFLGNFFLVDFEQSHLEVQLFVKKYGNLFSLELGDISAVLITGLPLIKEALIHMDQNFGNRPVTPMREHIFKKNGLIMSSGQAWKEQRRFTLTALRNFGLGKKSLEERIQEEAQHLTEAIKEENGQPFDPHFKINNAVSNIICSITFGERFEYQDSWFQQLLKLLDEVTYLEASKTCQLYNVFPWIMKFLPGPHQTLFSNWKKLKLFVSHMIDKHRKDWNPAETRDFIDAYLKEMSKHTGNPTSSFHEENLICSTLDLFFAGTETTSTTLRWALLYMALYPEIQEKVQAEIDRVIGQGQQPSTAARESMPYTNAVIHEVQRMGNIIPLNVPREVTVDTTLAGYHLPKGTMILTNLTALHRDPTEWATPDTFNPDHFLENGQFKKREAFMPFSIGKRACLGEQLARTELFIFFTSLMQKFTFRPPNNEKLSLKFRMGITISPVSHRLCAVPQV
# [5] = Incubation of DB289 with pooled human liver microsomes; type: in vitro ADME; conditions: 15 μM DB289, 0.2 mg/ml HLMs, 0-120 min
# Summary of the method: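 Pooled liver microsomes (50 donors, mixed gender) at 0.2 mg/ml with 15 μM substrate in a 1 ml mix, equilibrated 5 min at 37°C, then started with NADPH. Aliquots taken at 0, 5, 15, 30 and 120 min into ice-cold acetonitrile. LC/UV at 359 nm against an external 0.1–15 μM calibration; metabolites identified by retention time versus synthetic standards. Single determination; controls lacked NADPH, protein or substrate.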
# [6] = HLMs, ref Zimmerlin and Patten (2000), cited from earlier work
# [7] = system: CYP2J2; conditions: ref Hashizume et al. (2002); cited from earlier work
# [8] = 0.2 μM and 1 μM, 10 pmol/ml P450, 3 μM DB289
# [9] = read-out: inhibition of M1 formation
# [10] = 100 μM inhibitor, 10 pmol/ml P450, 3 μM DB289
compound,measurement,setting,value
"C#CCCCCCCCCCCCCCCCC(=O)O [17-ODYA, 17-Octadecynoic acid]",inhibition of M1 formation,"[1]; 1 μM inhibitor, 15 min preincubation, 0.2 mg/ml HLM, 3 μM DB289",39%
same,inhibition of M1 formation,"[1]; 10 μM inhibitor, 15 min preincubation, 0.2 mg/ml HLM, 3 μM DB289",84%
same,activation of M1 formation at low concentrations,[2]; [8],activation was not observed
same,activation of M1 formation at low concentrations,[3]; [8],appeared to activate
same,activation of M1 formation at low concentrations,[4]; [8],activation was not observed
"Nn1nnc2ccccc21 [ABT, 1-aminobenzotriazole]",inhibition of M1 formation relative to control,"[1]; 100 μM inhibitor, 15 min preincubation, 0.2 mg/ml HLM, 3 μM DB289, 5 min",86%
"N=C(N)c1ccc(-c2ccc(-c3ccc(C(=N)N)cc3)o2)cc1 [DB75, 2,5-bis(4-amidinophenyl) furan]",concentration of metabolite formed from DB289,[5],below the lower level of quantification
"CCCCCCCCc1ccc(CCC(N)(CO)CO)cc1 [FTY720, 2-amino-2-[2-(4-octylphenyl)ethyl]-1,3-propanediol]",Vmax of ω-hydroxylation,[6],1850 pmol/min/mg protein
same,Km,[6]; read-out: apparent Km of ω-hydroxylation,180 µM
"CCCCc1ccc(N=CNO)c(C)c1 [HET0016, N-hydroxy-N′-(4-n-butyl-2-methylphenyl)formamidine]",inhibition of M1 formation,"[1]; 0.1 μM inhibitor, 0.2 mg/ml HLM, 3 μM DB289",78%
same,inhibition of M1 formation,"[1]; 0.5 μM inhibitor, 0.2 mg/ml HLM, 3 μM DB289",95%
same,inhibition at 0.02 µM,[2]; [9],82%
same,inhibition at 0.02 µM,[3]; [9],79%
CCCCC/C=C\C/C=C\C/C=C\C/C=C\CCCC(=O)O [arachidonic acid],inhibition of M1 formation,"[1]; 500 μM inhibitor, 0.2 mg/ml HLM, 3 μM DB289",60%
same,inhibition of M1 formation,"[1]; inhibitor up to 100 μM, 0.2 mg/ml HLM, 3 μM DB289",no effect
same,inhibition of M1 formation,[2]; [10],potently inhibited
same,inhibition of M1 formation,[3]; [10],potently inhibited
CC(C)(C)c1ccc(C(=O)CCCN2CCC(OC(c3ccccc3)c3ccccc3)CC2)cc1 [ebastine],Km,[7],1.3 µM
CC(=O)N1CCN(c2ccc(OCC3COC(Cn4ccnc4)(c4ccc(Cl)cc4Cl)O3)cc2)CC1 (stereo not shown) [ketoconazole],inhibition of M1 formation,"[1]; 3 μM inhibitor, 0.2 mg/ml HLM, 3 μM DB289, 5 min, Fig. 4",61%
same,inhibition of M1 formation,"[1]; 3 μM inhibitor, 0.2 mg/ml pooled HLMs (different lot), 3 μM DB289, 5 min, Fig. 8",~43%
same,inhibition at 3 µM,[2]; [9],87%
same,inhibition of M1 formation,"[3]; 3 μM inhibitor, 10 pmol/ml P450, 3 μM DB289, 15 min",no effect
same,"inhibition at 5 min, 3 μM","[4]; human, recombinant CYP2J2, pH 7.4, probe DB289 (3 μM), conversion to M1",93%
CO[C@H]1C[C@H](O[C@H]2[C@H](C)[C@@H](O[C@@H]3O[C@H](C)C[C@H](N(C)C)[C@H]3OC(C)=O)[C@@H](C)C[C@@]3(CO3)C(=O)[C@H](C)[C@@H](OC(C)=O)[C@@H](C)[C@@H](C)OC(=O)[C@@H]2C)O[C@@H](C)[C@@H]1OC(C)=O [troleandomycin],inhibition of M1 formation,"[1]; 50 or 100 μM inhibitor, 0.2 mg/ml HLM, 3 μM DB289",did not inhibit
O=c1cc(-c2ccccc2)oc2c1ccc1ccccc12 [α-naphthoflavone],inhibition of M1 formation,"[1]; 1 μM inhibitor, 0.2 mg/ml HLM, 3 μM DB289, 5 min",negligible inhibition
